Results taken from ChEMBL document CHEMBL2093137, “WHO-TDR NTD Screening”.
≈ marks a conversion by molar mass, not a printed value.

Legend:
Trypanosoma cruzi = assay: WHO-TDR: Chagas disease; type: functional, organism-based, Homo sapiens; details: MRC5
Outline: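 Each IC50 reflects antiparasitic potency against intracellular amastigotes of Trypanosoma cruzi Tulahuen CL2 beta-galactosidase strain. These were cultured in MRC-5SV2 human lung fibroblasts and exposed to a 10,000-compound diverse Life Chemicals library screened according to published standard procedures with a reference drug as positive control.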

[1] = WHO-TDR: Cytotoxicity; type: toxicity, cell-based; details: human, MRC5 cells
Brugia malayi [2] = assay: (§1) WHO-TDR: Lymphatic Filariasis; type: functional; design: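 tested at 10 µM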
Outline: (§2)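 Following previously published standard procedures, compounds were tested on whole Brugia malayi microfilariae, with reference drugs as positive controls. They came from a diverse Life Chemicals collection of 10,000 compounds filtered for drug-likeness and reactive groups. Results appear as percent inhibition and as IC50.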

Plasmodium falciparum K1 = assay: WHO-TDR: Malaria; type: functional, organism-based, Homo sapiens; details: Erythrocyte
Outline: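 Antiplasmodial potency, expressed as IC50, was measured in a whole-organism assay on intra-erythrocytic Plasmodium falciparum K1 in human red blood cells. The screened library held 10,000 diverse compounds from Life Chemicals.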

Schistosoma mansoni = assay: WHO-TDR: Schistosomiasis; type: functional; design: concentration or dose not given beside the values
Outline: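 Activity appears as percent inhibition and as IC50. The underlying screen tested a diverse library of 10,000 compounds, supplied by Life Chemicals, on whole larval and/or adult worms of the Puerto Rican strain of Schistosoma mansoni.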

Brugia malayi [3] = assay: as §1; type: functional; design: concentration or dose not given beside the values; outline: as §2; remark: listed apart in the source
[4] = system: Trypanosoma brucei brucei; assay: WHO-TDR: Human African Trypanosomiasis (HAT); type: functional, organism-based; details: Squib-427
Outline: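 Antiparasitic potency is reported as IC50. The screen covered 10,000 compounds from a diverse Life Chemicals library, filtered for drug-likeness and reactive groups, tested on whole bloodstream-form Trypanosoma brucei of the Squib 427 strain.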

Leishmania infantum = assay: WHO-TDR: Leishmaniasis; type: functional, organism-based, Mus musculus; details: Macrophage
Outline: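 Antiparasitic potency, reported as IC50, was measured against intracellular Leishmania infantum amastigotes. The parasite strain was MHOM/MA(BE)/67, and murine peritoneal macrophages served as host cells for the screen of a 10,000-compound diverse library from Life Chemicals.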

Brugia malayi [5] = assay: as §1; type: functional, organism-based; outline: as §2
Onchocerca lienalis = assay: (§3) WHO-TDR: Onchocerciasis; type: functional; design: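 at 12.5 µM on microfilariae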
Outline: (§4)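 Following previously published standard procedures, with reference drugs as positive controls, a diverse Life Chemicals library was tested on whole Onchocerca ochengi or Onchocerca lienalis microfilariae. The library held 10,000 compounds filtered for drug-likeness and reactive groups. Activity is recorded both as percent inhibition and as IC50.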

Onchocerca ochengi = assay: as §3; type: functional; design: concentration or dose not given beside the values; outline: as §4;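 also: at 12.5 µM on microfilariae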

Compound	IC50 (Trypanosoma cruzi) [µg/mL]	IC50 [1] [µg/mL]	% Inhibition (Brugia malayi [2]) [%]	IC50 (Plasmodium falciparum K1) [µg/mL]	% Inhibition (Schistosoma mansoni) [%]	% Inhibition (Brugia malayi [3]) [%]	IC50 [4] [µg/mL]	IC50 (Leishmania infantum) [µg/mL]	IC50 (Brugia malayi [5]) [µM]	% Inhibition (Onchocerca lienalis) [%]	% Inhibition (Onchocerca ochengi) [%]
COc1cccc2sc(Nc3nnc(-c4cccs4)o3)nc12	0.313 (≈ 0.947 µM)	1.83 (≈ 5.54 µM)	50	1.25 (≈ 3.78 µM)	0	100	0.346 (≈ 1.05 µM)	3.17 (≈ 9.6 µM)	5.09		
CC1CCc2c(sc(Nc3nc4c(F)cccc4s3)c2C(N)=O)C1 (stereo not drawn)	4.66 (≈ 12.9 µM)	> 10.8	25	2.69 (≈ 7.46 µM)	0	100	2.31 (≈ 6.39 µM)	3.51 (≈ 9.71 µM)	4.99		
O=C(COc1ccc(Cl)cc1Cl)Nc1nnc(C23CC4CC(CC(C4)C2)C3)s1	> 13.2	> 13.2	0	> 13.2	0	100	> 13.2	4.26 (≈ 9.71 µM)	1.49	0	
O=C(O)CCC(=O)Nc1ccc(Br)cc1	> 8.16	> 8.16	0	> 8.16	0	100	> 8.16	> 8.16	6.6	0	
O=C(CSc1nnc(NC(=O)C2CCCCC2)s1)Nc1ccccc1C(F)(F)F	> 13.3	> 13.3	0	> 13.3	0	100	> 13.3	> 13.3	3.58	0	
COc1ccc(C(=O)Nc2nnc(SCC(=O)Nc3cc(C(F)(F)F)ccc3Cl)s2)cc1OC	> 16	> 16	0	> 16	0	100	> 16	> 16	5.95	26.67	
O=C(CSc1nnc(NC(=O)C23CC4CC(CC(C4)C2)C3)s1)Nc1nccs1	> 13.1	> 13.1	33.33	> 13.1	0	100	> 13.1	4.23 (≈ 9.71 µM)	6.3	33.34	
COc1cccc(C(=O)Nc2nnc(SCc3ccc(Br)cc3)s2)c1	> 13.1	> 13.1	33.33	> 13.1	0	100	> 13.1	> 13.1	1.77	0	
O=C(Nc1nccs1)c1ccc2c(c1)CCCC2	> 7.75	> 7.75	25	> 7.75	0	100	> 7.75	> 7.75	5.19	0	
O=C(Nc1nc(-c2ccccn2)cs1)c1ccc2c(c1)CCCC2	> 10.1	> 10.1	50	9.24 (≈ 27.5 µM)	12.5	100	> 10.1	> 10.1	1.91	60	
O=C(Nc1nc(-c2ccccn2)cs1)c1ccc2ncsc2c1	0.345 (≈ 1.02 µM)	3.63 (≈ 10.7 µM)	40	1.52 (≈ 4.49 µM)	0	100	2.36 (≈ 6.99 µM)	3.21 (≈ 9.49 µM)	2.02	66.7	
CCN1CCc2c(sc(NC(=O)c3ccc(S(=O)(=O)N4CC5(C)CC4CC(C)(C)C5)cc3)c2C(N)=O)C1 (stereo not drawn)	3.2 (≈ 5.88 µM)	3.41 (≈ 6.26 µM)	0	5.59 (≈ 10.3 µM)	0	100	3.82 (≈ 7.01 µM)	5.29 (≈ 9.71 µM)	3.54	6.7	
COC(=O)c1ccc(COc2cccc3c2CCN(Cc2ccc(Cl)cc2)C3=O)o1	3.19 (≈ 7.49 µM)	> 12.8	12.5	4.84 (≈ 11.4 µM)	0	100	0.772 (≈ 1.81 µM)	> 12.8	4.61	20	
COc1ccc(-c2nnc(NC(=O)c3ccc(S(=O)(=O)N4CC(C)OC(C)C4)cc3)o2)c(OC)c1 (stereo not drawn)	4.91 (≈ 9.78 µM)	> 15.1	25	10.6 (≈ 21.1 µM)	0	100	> 15.1	4.88 (≈ 9.71 µM)	3.22	66.7	
CCOc1cccc2sc(Nc3nc4ccc5sc(C)nc5c4s3)nc12	> 12	> 12	50	> 12	0	100	> 12	> 12	4.49		
Fc1cccc2sc(Nc3nc4c(s3)CCCC4)nc12	> 9.16	> 9.16	50	> 9.16	0	100	> 9.16	> 9.16	4.36		
Cc1nc2ccc3nc(Nc4nc5c(F)cccc5s4)sc3c2s1	> 11.2	> 11.2	50	> 11.2	0	100	> 11.2	> 11.2	5.21		
CCOC(=O)c1sc(Nc2nc3c(F)cccc3s2)nc1C	> 10.1	> 10.1	50	> 10.1	0	100	> 10.1	6.9 (≈ 20.4 µM)	4.99		
CS(=O)(=O)c1ccc2nc(Nc3nc4c(F)cccc4s3)sc2c1	> 11.4	> 11.4	25	6.16 (≈ 16.2 µM)	0	100	> 11.4	> 11.4	4.49		
CC(=O)Nc1ccc2nc(Nc3nc4ccc(C(C)C)cc4s3)sc2c1	2.37 (≈ 6.2 µM)	> 11.5	25	2.19 (≈ 5.72 µM)	0	100	4.49 (≈ 11.7 µM)	4.12 (≈ 10.8 µM)	5.09		
CC(C)c1ccc2nc(Nc3nc4ccc(S(C)(=O)=O)cc4s3)sc2c1	> 12.1	> 12.1	25	> 12.1	0	100	> 12.1	3.92 (≈ 9.71 µM)	4.95		
COc1ccc(NC(=O)c2oc3ccccc3c2NC(=O)c2cccc(Cl)c2)c(OC)c1	> 13.5	> 13.5	0	> 13.5	25	100	> 13.5	> 13.5	4.49		
CCOC(=O)c1sc(NC(=O)C(C)Sc2ncnc3ccccc23)c(C(=O)OCC)c1C (stereo not drawn)	> 14.2	> 14.2	0	> 14.2	0	100	> 14.2	> 14.2	4.36		
O=C(Cc1cc(-c2ccc(Cl)cc2)on1)Nc1cccnc1	2.25 (≈ 7.18 µM)	1.19 (≈ 3.8 µM)	0	> 9.41	0	100	> 9.41	> 9.41	1.77		75
COC(=O)c1ccc(CSc2ccc(NC(=O)C(C)C)nn2)o1	> 10.1	> 10.1	0	> 10.1	0	100	> 10.1	> 10.1	6.15		0
CCn1ccc(C(=O)Nc2nc(-c3cc(Cl)ccc3Cl)cs2)n1	> 11	> 11	0	> 11	50	100	3.52 (≈ 9.6 µM)	> 11	5.18		50
COc1ccc2nc(Nc3nc(-c4ccccn4)cs3)sc2c1	< 0.102	0.129 (≈ 0.378 µM)	25	0.312 (≈ 0.915 µM)	0	100	< 0.102	0.323 (≈ 0.949 µM)	2.61		
